Laboratory results published in article PMC3646568 (Protein and peptide letters, 2012).
Read-outs that look alike come from different tables or passages of the source. Values belong to the molecule of their own block, whether it stands above or below them.

Columns and labels:
[1] = test system: VEGF or basic fibroblast growth factor (bFGF); details: cited from earlier work
VEGFR-2-Fc = details: cited from earlier work
VEGFR-3 (Homo sapiens) = VEGFR-3 (Homo sapiens) (UniProt P35916); details: cited from earlier work
[2] = target: T1, recombinant mouse VEGFR-3-Fc (mouse, UniProt P35917 25-775); assay: SPR
T1 sequence (looked up): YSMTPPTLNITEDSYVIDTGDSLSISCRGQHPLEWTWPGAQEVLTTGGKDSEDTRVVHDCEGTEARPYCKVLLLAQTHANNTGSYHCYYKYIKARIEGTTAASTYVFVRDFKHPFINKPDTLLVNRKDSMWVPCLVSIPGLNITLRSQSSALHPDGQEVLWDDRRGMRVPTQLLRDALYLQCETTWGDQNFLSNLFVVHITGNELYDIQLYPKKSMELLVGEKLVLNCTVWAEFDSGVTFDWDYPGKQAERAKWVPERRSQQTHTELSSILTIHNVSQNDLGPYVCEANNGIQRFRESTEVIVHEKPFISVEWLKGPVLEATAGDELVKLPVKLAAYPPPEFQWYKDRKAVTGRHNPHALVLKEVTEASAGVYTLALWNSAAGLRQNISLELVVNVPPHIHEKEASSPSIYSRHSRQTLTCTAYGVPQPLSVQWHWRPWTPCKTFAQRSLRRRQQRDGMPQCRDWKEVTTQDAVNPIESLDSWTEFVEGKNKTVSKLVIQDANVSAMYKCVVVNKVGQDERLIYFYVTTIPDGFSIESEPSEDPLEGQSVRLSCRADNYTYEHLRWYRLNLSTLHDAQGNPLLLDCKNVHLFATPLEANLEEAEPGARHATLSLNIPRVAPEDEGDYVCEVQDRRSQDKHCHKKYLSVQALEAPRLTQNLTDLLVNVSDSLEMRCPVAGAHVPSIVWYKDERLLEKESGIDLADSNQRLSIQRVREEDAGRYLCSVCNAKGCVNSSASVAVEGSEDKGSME

[3] = test system: Primary human lung lymphatic endothelial cells (h-LECs); assay: Scratch wound cell migration assay, h-LECs; format: cell-based; details: 100 ng/mL VEGF-C stimulation, 24 h
Summary of the method: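 Confluent h-LECs held serum-free for 24 h, rinsed with DMEM, and scratched with a pipette tip. Washed with PBS, then kept 24 h in experimental medium with 100 ng/mL VEGF-C ± test peptide. Fixed in 4% paraformaldehyde; cells migrating past the scratch counted in ≥3 fields per well, three wells per condition.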

[4] = target: VEGFR3-AP (a VEGFR-3 fusion protein); details: fully processed VEGF-C binding to VEGFR3-AP; cited from earlier work
recombinant VEGFR-3-Fc = format: binding, mouse; details: pull-down
Summary of the method: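 GST-fused endostatin-containing fragments were incubated with recombinant VEGFR-3-Fc and a range of VEGF-C concentrations. Receptor–ligand complexes were recovered by pull-down and probed by western blot with anti-VEGFR-3 antibody.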

Molecule: endostatin
Binding to VEGF or bFGF [1]: does not bind to VEGF or basic fibroblast growth factor (bFGF)
Block of interaction of VEGF-A and VEGFR-2-Fc (VEGFR-2-Fc; 10-min preincubation of endostatin with VEGFR-2-Fc): blocks the interaction of VEGF-A and VEGFR-2-Fc in a dose-dependent manner
Dissociation rate of VEGFR-2-Fc from VEGF and its receptor complex (VEGFR-2-Fc; endostatin 10 μg/mL): does not affect the dissociation rate

Molecule: VEGF-C (from UniProt P49767)
Kd (VEGFR-3 (Homo sapiens)): 1 nM

koff [2]: 0.672 s⁻¹
kon [2]: 1.41e+07 M⁻¹ s⁻¹
B1: murine endostatin peptide (mEP) (peptide)
peptide: LEQKAASCHNSYIVLCIENSFMTSFSK

B2: VEGF-C: vascular endothelial growth factor C, recombinant; literature KD for fully processed VEGF-C (protein)
chain: FESGLDLSDAEPDAGEATAYASKDLEEQLRSVSSVDELMTVLYPEYWKMYKCQLRKGGWQHNREQANLNSRTEETIKFAAAHYNTEILKSIDNEWRKTQCMPREVCIDVGKEFGVATNTFFKPPCVSVYRCGGCCNSEGLQCMNTSTSYLSKTLFEITVPLSQGPKPVTISFANHTSCRCMSKLDVYRQVHSIIRR
Repopulation of the scratch surface [3]: approximately 50%
Kd [4]: 1 nM

Binding of GST-endostatin-containing fragment to VEGFR-3-Fc (recombinant VEGFR-3-Fc; western blot with anti-VEGFR-3 antibody, absence of VEGF-C and low concentration of VEGF-C (lanes 1 and 2)): able to bind VEGFR-3-Fc
Binding of GST-endostatin-containing fragment to VEGFR-3-Fc (recombinant VEGFR-3-Fc; western blot, VEGF-C at a higher concentration (lane 3)): diminished
B3: GST-endostatin-containing fragments: GST-endostatin-containing fragments (protein)
chain: HTHQDFQPVLHLVALNTPLSGGMRGIRGADFQCFQQARAVGLSGTFRAFLSSRLQDLYSIVRRADRGSVPIVNLKDEVLSPSWDSLFSGSQGQLQPGARIFSFDGRDVLRHPAWPQKSVWHGSDPSGRRLMESYCETWRTETTGATGQASSLLSGRLLEQKAASCHNSYIVLCIENSFMTSFSK
modifications: left off: GST, end not stated, kept
